Reference: ChEMBL document CHEMBL1156931, “Discovery of novel fibroblast growth factor receptor 1 kinase inhibitors by structure-based virtual screening” (J Med Chem, 2010)

Experiments:
[1] = molecular target: Fibroblast growth factor receptor 1 (Homo sapiens, UniProt P11362); assay: Inhibition of FGFR1
[2] = molecular target: Epidermal growth factor receptor (Homo sapiens, UniProt P00533); assay: Inhibition of EGFR
In short: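 Commercially sourced EGFR enzyme was tested in an AlphaScreen format. Kinase, biotinylated peptide, ATP and inhibitor were combined across 10 wells, typically 0.01 µM to 250 µM inhibitor. Phosphorylation ran for 30 min and was stopped with EDTA. Phosphopeptide was detected with anti-phosphotyrosine acceptor beads and streptavidin donor beads.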

Insulin receptor [3] = molecular target: T1, Insulin receptor (Homo sapiens, UniProt P06213)
T1 sequence (P06213 28-758 limits assumed): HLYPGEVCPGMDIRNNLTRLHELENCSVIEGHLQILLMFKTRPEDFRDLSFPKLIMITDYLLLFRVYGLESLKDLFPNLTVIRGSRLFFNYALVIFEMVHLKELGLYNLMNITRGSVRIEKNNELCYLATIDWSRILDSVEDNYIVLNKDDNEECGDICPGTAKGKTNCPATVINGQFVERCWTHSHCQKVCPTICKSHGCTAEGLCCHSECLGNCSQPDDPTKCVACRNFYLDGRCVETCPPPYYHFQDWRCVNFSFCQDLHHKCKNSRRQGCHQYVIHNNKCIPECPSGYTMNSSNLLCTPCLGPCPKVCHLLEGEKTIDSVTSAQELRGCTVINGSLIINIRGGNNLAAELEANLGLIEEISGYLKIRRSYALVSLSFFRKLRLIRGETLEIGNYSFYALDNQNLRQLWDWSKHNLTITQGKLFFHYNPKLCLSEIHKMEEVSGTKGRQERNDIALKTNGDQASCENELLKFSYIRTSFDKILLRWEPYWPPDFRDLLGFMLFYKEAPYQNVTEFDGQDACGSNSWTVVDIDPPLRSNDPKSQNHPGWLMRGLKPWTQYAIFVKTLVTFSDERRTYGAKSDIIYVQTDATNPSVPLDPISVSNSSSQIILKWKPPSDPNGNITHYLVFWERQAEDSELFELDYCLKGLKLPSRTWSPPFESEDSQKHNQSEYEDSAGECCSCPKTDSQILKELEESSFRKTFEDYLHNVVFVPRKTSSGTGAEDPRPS
T1 sequence (P06213 763-1382 limits assumed): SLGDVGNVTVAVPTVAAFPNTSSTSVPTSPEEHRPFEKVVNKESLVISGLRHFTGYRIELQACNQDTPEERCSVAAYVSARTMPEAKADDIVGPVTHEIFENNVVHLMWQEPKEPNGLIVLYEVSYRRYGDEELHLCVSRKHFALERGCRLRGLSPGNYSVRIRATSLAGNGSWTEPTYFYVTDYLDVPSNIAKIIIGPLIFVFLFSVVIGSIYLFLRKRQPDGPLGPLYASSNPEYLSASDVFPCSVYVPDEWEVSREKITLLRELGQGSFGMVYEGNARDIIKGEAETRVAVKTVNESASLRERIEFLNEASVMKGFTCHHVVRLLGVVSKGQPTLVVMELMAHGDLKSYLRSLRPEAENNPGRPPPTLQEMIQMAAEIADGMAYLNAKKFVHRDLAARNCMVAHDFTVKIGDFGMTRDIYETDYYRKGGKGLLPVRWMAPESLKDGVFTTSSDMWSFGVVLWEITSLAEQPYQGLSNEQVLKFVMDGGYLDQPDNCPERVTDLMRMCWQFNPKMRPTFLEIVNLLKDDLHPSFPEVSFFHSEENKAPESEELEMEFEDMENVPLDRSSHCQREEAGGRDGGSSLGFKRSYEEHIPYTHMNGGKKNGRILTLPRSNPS

[4] = molecular target: Proto-oncogene tyrosine-protein kinase Src (Homo sapiens, UniProt P12931); assay: Inhibition of SRC
Chain of Proto-oncogene tyrosine-protein kinase Src (P12931 2-536 limits assumed): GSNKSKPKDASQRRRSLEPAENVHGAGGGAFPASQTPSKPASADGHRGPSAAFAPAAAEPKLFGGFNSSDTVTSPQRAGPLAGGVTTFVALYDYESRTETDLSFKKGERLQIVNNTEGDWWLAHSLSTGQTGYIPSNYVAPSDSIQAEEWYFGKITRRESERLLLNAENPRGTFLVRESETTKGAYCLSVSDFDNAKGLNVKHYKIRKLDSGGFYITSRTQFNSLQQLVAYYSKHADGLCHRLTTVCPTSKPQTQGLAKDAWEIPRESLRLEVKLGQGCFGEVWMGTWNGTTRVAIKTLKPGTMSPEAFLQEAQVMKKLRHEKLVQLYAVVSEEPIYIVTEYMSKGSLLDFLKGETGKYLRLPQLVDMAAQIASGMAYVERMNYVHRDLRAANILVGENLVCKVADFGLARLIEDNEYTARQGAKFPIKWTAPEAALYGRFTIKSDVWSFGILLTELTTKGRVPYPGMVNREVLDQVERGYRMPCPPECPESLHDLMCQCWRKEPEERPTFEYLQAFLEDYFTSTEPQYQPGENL

Insulin receptor [5] = molecular target: T1, Insulin receptor; remark: listed apart in the source

Chain of Fibroblast growth factor receptor 1 (P11362 whole entry): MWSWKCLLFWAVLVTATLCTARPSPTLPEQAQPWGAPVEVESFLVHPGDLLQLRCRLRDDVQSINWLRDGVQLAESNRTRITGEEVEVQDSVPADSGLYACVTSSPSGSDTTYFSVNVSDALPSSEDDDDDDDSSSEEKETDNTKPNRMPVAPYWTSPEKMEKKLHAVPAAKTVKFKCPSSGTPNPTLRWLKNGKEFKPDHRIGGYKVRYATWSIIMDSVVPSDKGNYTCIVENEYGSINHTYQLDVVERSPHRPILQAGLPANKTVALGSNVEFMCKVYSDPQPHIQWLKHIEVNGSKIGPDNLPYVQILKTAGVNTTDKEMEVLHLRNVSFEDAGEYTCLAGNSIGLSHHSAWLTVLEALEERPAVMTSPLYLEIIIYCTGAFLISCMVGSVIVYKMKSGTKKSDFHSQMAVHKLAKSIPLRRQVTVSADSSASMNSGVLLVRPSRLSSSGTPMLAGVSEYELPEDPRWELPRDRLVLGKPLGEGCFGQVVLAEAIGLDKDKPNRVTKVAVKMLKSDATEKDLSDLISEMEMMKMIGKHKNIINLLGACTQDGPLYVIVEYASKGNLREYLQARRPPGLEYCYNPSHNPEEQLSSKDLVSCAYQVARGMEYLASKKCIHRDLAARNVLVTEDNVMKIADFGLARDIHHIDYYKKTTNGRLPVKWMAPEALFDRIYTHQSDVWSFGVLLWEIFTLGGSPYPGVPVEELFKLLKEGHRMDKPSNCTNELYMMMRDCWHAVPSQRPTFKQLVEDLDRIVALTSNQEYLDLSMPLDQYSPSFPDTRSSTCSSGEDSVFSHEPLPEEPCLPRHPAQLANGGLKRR
Chain of Epidermal growth factor receptor (P00533 whole entry): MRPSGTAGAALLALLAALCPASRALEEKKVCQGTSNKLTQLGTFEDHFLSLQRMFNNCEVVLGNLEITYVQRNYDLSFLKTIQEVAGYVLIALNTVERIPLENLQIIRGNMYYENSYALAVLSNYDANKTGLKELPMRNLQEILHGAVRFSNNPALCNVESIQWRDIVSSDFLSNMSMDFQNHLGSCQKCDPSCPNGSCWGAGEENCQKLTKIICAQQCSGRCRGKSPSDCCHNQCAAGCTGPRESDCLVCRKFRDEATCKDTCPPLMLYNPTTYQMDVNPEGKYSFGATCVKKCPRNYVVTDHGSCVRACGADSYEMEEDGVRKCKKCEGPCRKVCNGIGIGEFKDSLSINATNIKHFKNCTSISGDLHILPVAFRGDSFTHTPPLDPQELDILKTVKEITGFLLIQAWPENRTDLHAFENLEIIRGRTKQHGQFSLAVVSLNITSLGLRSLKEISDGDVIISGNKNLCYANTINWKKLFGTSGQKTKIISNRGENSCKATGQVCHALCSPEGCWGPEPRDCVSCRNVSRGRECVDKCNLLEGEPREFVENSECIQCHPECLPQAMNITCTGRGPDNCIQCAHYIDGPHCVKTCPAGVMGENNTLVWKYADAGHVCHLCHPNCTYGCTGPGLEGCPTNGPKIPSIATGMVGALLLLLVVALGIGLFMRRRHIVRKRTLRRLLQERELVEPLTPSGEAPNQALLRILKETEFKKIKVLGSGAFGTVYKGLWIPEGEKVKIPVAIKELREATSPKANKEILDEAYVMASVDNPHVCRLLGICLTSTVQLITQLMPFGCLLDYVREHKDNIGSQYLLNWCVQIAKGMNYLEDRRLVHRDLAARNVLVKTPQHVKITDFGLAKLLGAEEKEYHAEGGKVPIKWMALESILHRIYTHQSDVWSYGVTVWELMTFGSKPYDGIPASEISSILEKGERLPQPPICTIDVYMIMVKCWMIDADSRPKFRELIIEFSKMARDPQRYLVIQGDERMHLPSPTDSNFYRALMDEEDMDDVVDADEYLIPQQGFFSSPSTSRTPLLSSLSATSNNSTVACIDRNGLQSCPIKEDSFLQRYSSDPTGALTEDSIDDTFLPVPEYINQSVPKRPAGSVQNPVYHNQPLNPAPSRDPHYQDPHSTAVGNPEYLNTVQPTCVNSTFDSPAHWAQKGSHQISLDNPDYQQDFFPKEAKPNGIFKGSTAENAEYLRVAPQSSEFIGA

Compound	IC50 [1]	also measured
O=C(CC1NC(=O)c2ccccc21)NCc1ccco1 (stereo not given)	Not Active	–
Cc1ccc2[nH]c(=O)c(-c3nc4ccc(Cl)cn4c3NCC3CCCO3)cc2c1 (stereo not given)	Not Active	–
COc1cc(-c2nc3sc4cc(C)ccc4c3c(=O)[nH]2)ccc1OCC(=O)O	–	IC50 ([1]; read-out: IC50): 4 µM
CCc1ccc2c(c1)sc1[nH]c(-c3ccc(OCC(=O)O)c(OC)c3)nc(=O)c12	–	IC50 ([1]; read-out: IC50): 5.5 µM
COc1ccc2cc(-c3nc4cccc(C)n4c3NC3CCCC3)c(=O)[nH]c2c1	Not Active	–
CC(=O)Nc1nc(-c2ccc(Cl)c(Cl)c2)nc2c1c(=O)oc1ccccc12	Not Active	–
O=C(CSc1nc2c(c(=O)[nH]1)C1CCCCC1S2)NCc1ccco1 (stereo not given)	Not Active	–
COCc1cc(/C=C2\NC(=S)NC2=O)ccc1OCCCOc1cc(C)cc(C)c1	–	IC50 ([1]; read-out: IC50): 3300 µM
COc1cc(/C=C2\NC(=S)NC2=O)ccc1OCCCOc1ccccc1Cl	Not Active	–
CC(C)C(=O)Nc1nc2c(c3c1c(=O)oc1ccccc13)CCCC2	Not Active	–
CCc1ccc(OCCCOc2ccc(/C=C3\SC(=O)NC3=O)cc2)cc1	Not Active	–
COc1cc(/C=C2\NC(=S)NC2=O)ccc1OCCCOc1cccc(C)c1	Not Active	–
COc1ccc(-c2nc(=O)c3c4c(sc3[nH]2)CC(C)CC4)cc1OC (stereo not given)	Not Active	–
COc1cccc(-c2nc(=O)c3c4c(sc3[nH]2)CC(C)CC4)c1 (stereo not given)	Not Active	–
O=C1C(Nc2ccccc2)=CC(c2cccc([N+](=O)[O-])c2)N1c1ccccc1 (stereo not given)	Not Active	–
COc1cc(-c2nc3sc4c(c3c(=O)[nH]2)CCC(C)C4)ccc1OCC(=O)O (stereo not given)	–	IC50 ([1]; read-out: IC50): 50 µM
CC(CCc1ccccc1)NC(=O)COC(=O)CC1Sc2ccccc2NC1=O (stereo not given)	Not Active	–
C=C1c2ccccc2NC(=O)N1c1cccc(Cl)c1	Not Active	–

Compound	IC50 [1]	also measured
CCOc1cc(/C=C2\NC(=S)NC2=O)ccc1OCCCOc1cc(C)cc(C)c1	–	IC50 ([1]; read-out: IC50): 250 µM
COc1cc(/C=C2\NC(=S)NC2=O)ccc1OCCCOc1ccc(Cl)cc1	Not Active	–
COc1cc(C2C=C(Nc3ccccc3)C(=O)N2c2ccccc2)ccc1O (stereo not given)	Not Active	–
COc1cc(-c2nc(=O)c3c([nH]2)sc2cc(C(F)(F)F)ccc23)ccc1OCC(=O)O	Not Active	–
CC(=O)Nc1nc(-c2ccc(C(C)(C)C)cc2)nc2c1c(=O)oc1ccccc12	Not Active	–
COc1ccc2cc(C3(C)NC(=O)N(Cc4ccc(F)cc4Cl)C3=O)ccc2c1 (stereo not given)	Not Active	–
CCOC(=O)CNc1ccccc1-c1nc2ccccc2[nH]c1=O	Not Active	–
COc1cc(-c2nc(=O)c3c([nH]2)sc2ccc(C)cc23)ccc1OCC(=O)O	–	IC50 [2]: 2.4 µM; IC50 (Insulin receptor [3]): Not Active
Cc1ccc2[nH]c(=O)c3cc(C(=O)N4CCN(c5ccccn5)CC4)sc3c2c1	Not Active	–
COc1cc(/C=C2\NC(=S)NC2=O)ccc1OCCCOc1cc(C)cc(C)c1	Not Active	–
O=c1[nH]c2ccc(NCc3cccc(OCc4ccccc4)c3)cc2[nH]1	Not Active	–
COc1cc(/C=C2\SC(=N)NC2=O)ccc1OCCCOc1cc(C)cc(C)c1	–	IC50 ([1]; read-out: IC50): 23 µM; IC50 [2]: 56 µM; IC50 [4]: 10 µM; IC50 (Insulin receptor [5]): 47 µM
O=C(NCc1n[nH]c(=O)c2ccccc12)c1ccc(Br)o1	Not Active	–
COc1ccc(-c2nc(NC(C)=O)c3c(=O)oc4ccc(Cl)cc4c3n2)cc1	Not Active	–
Cc1ccc(SCCNC(=O)COC(=O)Cc2n[nH]c(=O)c3ccccc23)cc1	Not Active	–
COc1cc(/C=C2\NC(=S)NC2=O)ccc1OCCCOc1cccc(Cl)c1	Not Active	–
C/C(=N\CC1CCCO1)C1C(=O)NC(=O)N(c2ccc(C)cc2)C1=O (stereo not given)	Not Active	–
Cc1ccc(C2(C)NC(=O)N(Cc3ccc(F)cc3)C2=O)cc1 (stereo not given)	Not Active	–
